In ChEMBL document CHEMBL5696442, “Discovery of type II inhibitors of TGFβ-activated kinase 1 (TAK1) and mitogen-activated protein kinase kinase kinase kinase 2 (MAP4K2)” (J Med Chem, 2015):

Legend:
[1] = target: Misshapen-like kinase 1 (Homo sapiens) (UniProt Q8N4C8); assay: Inhibition of ZC3 Lys2 labeling site in human Huh-7 cell lysate at 1 uM by KiNativ Profiling analysis relative to control; assay type: subcellular
[2] = target: Mitogen-activated protein kinase kinase kinase kinase 4 (Homo sapiens, UniProt O95819); assay: Inhibition of ZC1 Lys2 labeling site in human A-375 cells at 0.5 uM by KiNativ Profiling analysis relative to control; assay type: cell-based
[3] = target: Serine/threonine-protein kinase Nek7 (Homo sapiens) (UniProt Q8TDX7); assay: Inhibition of NEK7 Lys2 labeling site in human A-375 cells at 5 uM by KiNativ Profiling analysis relative to control; assay type: cell-based
[4] = target: T1, Serine/threonine-protein kinase greatwall (Homo sapiens) (UniProt Q96GX5); assay: Inhibition of MASTL ATP Loop labeling site in human A-375 cells at 0.5 uM by KiNativ Profiling analysis relative to control; assay type: cell-based
T1 sequence (whole entry): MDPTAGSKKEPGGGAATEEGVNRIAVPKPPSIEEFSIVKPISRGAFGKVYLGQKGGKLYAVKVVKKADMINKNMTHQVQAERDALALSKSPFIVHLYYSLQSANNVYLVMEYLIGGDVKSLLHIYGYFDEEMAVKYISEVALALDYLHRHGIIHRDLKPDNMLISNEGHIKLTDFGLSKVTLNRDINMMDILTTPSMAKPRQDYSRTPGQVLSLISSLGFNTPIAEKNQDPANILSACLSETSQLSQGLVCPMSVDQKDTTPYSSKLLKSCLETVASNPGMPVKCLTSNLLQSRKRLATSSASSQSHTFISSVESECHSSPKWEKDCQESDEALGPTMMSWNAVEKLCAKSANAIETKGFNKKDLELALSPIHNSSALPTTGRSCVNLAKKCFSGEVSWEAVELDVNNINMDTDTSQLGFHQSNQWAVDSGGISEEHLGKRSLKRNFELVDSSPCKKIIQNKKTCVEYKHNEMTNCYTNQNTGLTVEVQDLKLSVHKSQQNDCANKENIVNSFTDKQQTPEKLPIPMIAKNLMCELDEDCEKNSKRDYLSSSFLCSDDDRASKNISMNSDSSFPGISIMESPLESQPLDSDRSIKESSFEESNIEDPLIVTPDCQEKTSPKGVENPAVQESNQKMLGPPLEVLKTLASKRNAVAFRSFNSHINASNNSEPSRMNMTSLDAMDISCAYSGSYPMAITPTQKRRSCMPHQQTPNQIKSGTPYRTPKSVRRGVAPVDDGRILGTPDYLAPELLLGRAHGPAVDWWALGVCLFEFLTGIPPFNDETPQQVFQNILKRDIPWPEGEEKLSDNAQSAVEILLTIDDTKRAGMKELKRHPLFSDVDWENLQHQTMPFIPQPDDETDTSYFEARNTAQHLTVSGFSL

[5] = target: Serine/threonine-protein kinase 24 (Homo sapiens) (UniProt Q9Y6E0); assay: Inhibition of MST3 Lys2 labeling site harbouring DIKAANVLLSEHGEVK in human A-375 cells at 0.5 uM by KiNativ Profiling analysis relative to control; assay type: cell-based
[6] = target: Serine/threonine-protein kinase 26 (Homo sapiens) (UniProt Q9P289); assay: Inhibition of MST4 Lys2 labeling site in human A-375 cells at 0.5 uM by KiNativ Profiling analysis relative to control; assay type: cell-based
[7] = target: T2, Serine/threonine-protein kinase Nek8 (Homo sapiens) (UniProt Q86SG6); assay: Inhibition of NEK8 Lys2 labeling site in human A-375 cells at 0.5 uM by KiNativ Profiling analysis relative to control; assay type: cell-based
T2 sequence (whole entry): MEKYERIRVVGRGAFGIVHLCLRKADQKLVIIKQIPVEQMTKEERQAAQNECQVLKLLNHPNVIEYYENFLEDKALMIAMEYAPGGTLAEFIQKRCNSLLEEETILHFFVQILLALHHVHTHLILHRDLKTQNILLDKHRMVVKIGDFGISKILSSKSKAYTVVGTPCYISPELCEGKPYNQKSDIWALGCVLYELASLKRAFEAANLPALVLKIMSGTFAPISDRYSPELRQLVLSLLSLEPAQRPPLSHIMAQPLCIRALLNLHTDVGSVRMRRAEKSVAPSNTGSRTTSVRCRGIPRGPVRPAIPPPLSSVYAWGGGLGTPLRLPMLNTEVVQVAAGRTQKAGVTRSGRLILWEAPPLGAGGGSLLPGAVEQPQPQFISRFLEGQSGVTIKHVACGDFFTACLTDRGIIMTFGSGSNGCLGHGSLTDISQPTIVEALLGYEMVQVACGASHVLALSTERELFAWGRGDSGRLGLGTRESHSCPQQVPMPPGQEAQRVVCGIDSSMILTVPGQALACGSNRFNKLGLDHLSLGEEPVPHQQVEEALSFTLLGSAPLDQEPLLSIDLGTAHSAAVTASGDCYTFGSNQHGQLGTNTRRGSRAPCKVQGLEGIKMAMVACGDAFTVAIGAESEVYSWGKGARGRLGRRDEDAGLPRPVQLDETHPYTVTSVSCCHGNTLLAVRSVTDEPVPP

[8] = target: Cyclin-dependent kinase 18 (Homo sapiens) (UniProt Q07002); assay: Inhibition of PCTAIRE3 Lys1 labeling site harbouringSKLTENLVALKEIR in human A-375 cells at 0.5 uM by KiNativ Profiling analysis relative to control; assay type: cell-based
Method in brief: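 Live A375 melanoma cells were treated with compound at 5 or 0.5 μM, then lysed. Lysates were labeled with a lysine-reactive ATP or ADP-biotin probe. Read-out was the compound's protection of kinase labeling sites from probe labeling (KiNativ).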

[9] = target: Serine/threonine-protein kinase WNK1 (Homo sapiens) (UniProt Q9H4A3); assay: Inhibition of Wnk1 ATP Loop labeling site in human A-375 cells at 0.05 uM by KiNativ Profiling analysis relative to control; assay type: cell-based
Sequence of Serine/threonine-protein kinase WNK1 (Homo sapiens) (Q9H4A3 whole entry, looked up): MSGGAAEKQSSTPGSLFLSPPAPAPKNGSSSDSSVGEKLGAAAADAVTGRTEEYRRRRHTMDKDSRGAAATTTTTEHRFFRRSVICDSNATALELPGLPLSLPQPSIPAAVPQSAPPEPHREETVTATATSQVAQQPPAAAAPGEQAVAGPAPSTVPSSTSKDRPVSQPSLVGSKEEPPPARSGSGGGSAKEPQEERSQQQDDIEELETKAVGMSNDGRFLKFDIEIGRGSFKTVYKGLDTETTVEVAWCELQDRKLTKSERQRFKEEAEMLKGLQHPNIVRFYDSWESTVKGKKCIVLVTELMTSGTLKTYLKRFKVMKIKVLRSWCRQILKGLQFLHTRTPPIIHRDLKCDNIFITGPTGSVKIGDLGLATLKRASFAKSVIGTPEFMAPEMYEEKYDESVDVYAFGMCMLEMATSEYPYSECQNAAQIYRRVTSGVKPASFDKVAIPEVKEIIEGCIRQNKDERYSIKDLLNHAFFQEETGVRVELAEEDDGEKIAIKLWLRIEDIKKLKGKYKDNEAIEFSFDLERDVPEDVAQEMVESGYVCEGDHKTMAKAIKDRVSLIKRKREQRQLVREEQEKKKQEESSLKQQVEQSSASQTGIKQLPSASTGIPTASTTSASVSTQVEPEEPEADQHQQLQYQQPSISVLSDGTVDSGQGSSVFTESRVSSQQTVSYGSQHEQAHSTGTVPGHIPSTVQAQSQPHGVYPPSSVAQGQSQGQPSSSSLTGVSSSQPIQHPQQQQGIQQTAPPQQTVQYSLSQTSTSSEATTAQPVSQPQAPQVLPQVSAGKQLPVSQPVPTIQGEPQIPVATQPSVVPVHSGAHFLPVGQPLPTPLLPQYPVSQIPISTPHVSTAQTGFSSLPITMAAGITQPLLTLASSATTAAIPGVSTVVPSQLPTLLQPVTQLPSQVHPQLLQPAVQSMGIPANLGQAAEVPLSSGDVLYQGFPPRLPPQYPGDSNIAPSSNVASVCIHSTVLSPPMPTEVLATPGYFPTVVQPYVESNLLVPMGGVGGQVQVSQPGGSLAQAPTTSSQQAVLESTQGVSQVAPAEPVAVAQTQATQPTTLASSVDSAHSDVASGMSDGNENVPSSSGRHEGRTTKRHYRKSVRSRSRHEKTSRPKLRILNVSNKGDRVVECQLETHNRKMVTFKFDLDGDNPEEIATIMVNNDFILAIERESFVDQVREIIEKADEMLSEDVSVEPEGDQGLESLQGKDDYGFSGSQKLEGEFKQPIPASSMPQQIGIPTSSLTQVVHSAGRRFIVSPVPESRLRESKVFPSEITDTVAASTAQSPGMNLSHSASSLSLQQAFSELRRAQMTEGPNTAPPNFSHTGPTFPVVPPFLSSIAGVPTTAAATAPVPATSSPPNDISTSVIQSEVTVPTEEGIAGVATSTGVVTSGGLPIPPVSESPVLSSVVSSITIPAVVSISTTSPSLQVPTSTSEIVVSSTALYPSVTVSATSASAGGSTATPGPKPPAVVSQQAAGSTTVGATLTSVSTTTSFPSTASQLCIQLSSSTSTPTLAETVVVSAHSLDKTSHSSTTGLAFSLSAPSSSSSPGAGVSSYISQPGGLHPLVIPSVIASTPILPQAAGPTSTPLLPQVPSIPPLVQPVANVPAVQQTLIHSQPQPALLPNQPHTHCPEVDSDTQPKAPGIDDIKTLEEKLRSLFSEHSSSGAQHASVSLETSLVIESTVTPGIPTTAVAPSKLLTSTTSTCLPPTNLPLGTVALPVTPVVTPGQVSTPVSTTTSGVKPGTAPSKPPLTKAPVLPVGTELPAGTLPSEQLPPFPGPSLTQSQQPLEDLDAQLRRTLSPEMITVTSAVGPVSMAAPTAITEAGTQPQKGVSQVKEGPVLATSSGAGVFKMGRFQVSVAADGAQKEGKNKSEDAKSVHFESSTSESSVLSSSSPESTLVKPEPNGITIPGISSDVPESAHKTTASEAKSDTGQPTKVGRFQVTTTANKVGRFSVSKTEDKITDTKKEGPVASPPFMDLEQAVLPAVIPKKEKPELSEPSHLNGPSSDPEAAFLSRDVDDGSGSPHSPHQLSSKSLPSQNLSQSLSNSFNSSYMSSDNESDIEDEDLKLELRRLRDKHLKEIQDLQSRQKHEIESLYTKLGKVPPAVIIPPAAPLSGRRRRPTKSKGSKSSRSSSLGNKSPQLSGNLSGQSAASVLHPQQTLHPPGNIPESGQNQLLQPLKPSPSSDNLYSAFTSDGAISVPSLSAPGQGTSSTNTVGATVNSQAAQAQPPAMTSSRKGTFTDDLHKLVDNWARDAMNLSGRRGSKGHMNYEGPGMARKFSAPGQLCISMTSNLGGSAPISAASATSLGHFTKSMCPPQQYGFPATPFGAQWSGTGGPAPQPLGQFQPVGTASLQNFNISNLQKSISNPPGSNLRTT

Sequence of Serine/threonine-protein kinase Nek7 (Homo sapiens) (Q8TDX7 whole entry, looked up): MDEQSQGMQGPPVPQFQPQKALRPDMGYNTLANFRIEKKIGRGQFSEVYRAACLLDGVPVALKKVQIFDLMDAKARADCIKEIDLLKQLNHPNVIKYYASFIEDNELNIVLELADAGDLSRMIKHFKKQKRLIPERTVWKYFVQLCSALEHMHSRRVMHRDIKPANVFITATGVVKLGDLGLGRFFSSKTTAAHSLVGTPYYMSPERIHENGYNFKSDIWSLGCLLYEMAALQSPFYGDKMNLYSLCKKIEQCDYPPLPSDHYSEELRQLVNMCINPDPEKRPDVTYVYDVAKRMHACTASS
Sequence of Serine/threonine-protein kinase 26 (Homo sapiens) (Q9P289 2-416 limits assumed): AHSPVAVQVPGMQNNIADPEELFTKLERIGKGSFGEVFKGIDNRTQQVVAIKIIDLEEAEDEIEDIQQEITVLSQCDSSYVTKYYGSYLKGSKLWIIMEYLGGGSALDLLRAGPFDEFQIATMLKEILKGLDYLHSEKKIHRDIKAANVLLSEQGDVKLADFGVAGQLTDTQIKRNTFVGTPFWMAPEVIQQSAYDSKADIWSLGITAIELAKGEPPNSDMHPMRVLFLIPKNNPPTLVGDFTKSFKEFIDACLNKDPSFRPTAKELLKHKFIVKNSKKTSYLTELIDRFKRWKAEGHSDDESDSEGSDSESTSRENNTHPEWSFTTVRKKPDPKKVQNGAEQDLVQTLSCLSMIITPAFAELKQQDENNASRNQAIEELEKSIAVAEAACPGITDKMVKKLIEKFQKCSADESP
Sequence of Cyclin-dependent kinase 18 (Homo sapiens) (Q07002 whole entry): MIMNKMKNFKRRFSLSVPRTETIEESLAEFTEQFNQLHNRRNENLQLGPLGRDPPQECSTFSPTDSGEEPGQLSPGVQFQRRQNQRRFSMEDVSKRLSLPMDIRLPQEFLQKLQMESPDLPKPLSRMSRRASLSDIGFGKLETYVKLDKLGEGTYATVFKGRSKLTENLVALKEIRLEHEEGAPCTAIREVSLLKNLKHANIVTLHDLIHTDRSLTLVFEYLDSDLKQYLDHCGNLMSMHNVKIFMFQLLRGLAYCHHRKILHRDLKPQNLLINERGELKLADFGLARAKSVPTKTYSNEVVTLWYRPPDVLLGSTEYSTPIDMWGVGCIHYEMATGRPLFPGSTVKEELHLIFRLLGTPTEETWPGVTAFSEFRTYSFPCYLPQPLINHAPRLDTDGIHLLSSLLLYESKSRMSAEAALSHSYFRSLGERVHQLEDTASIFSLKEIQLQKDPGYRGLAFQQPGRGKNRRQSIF
Sequence of Serine/threonine-protein kinase 24 (Homo sapiens) (Q9Y6E0 whole entry, looked up): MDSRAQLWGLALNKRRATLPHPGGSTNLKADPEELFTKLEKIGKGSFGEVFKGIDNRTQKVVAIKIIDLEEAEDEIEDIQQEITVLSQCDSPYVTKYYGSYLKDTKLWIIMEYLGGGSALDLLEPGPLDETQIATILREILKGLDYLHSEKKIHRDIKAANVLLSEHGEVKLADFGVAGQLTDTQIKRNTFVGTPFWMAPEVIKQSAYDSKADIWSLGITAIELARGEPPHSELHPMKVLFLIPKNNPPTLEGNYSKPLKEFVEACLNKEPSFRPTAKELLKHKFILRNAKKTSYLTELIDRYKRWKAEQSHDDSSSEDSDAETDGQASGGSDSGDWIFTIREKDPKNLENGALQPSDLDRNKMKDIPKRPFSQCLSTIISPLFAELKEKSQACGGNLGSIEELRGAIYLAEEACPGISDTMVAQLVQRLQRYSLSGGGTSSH

Compound	inhibition [1]	inhibition [2]	inhibition [3]	inhibition [4]	inhibition [5]	inhibition [6]	inhibition [7]	inhibition [8]	inhibition [9]
CNc1cc(Oc2cc(C(=O)Nc3cc(-n4cnc(C)c4)cc(C(F)(F)F)c3)ccc2C)ncn1	24.1%								
CNc1cc(Oc2cc(C(=O)Nc3cc(N4CCN(C)CC4)cc(C(F)(F)F)c3)ccc2C)ncn1	2.7%								
CCN1CCN(Cc2ccc(NC(=O)c3ccc(C)c(Oc4ccnc5[nH]ccc45)c3)cc2C(F)(F)F)CC1		70.8%	6.4%	11.4%	1.6%	12.5%	-9.5%	31.7%	2.4%
CCN1CCN(Cc2ccc(NC(=O)c3ccc(C)c(/C=C/c4cnc5[nH]ccc5c4OC)c3)cc2C(F)(F)F)CC1		48.1%	3.1%	0.2%	0.2%	9.8%	-8.8%	11.3%	5%
